This note sets out measurements from ChEMBL document CHEMBL1157014, “Synthesis, characterization and biological evaluation of some thiourea derivatives bearing benzothiazole moiety as potential antimicrobial and anticancer agents” (Eur J Med Chem, 2010).

In general, pIC50 refers to the negative decadic logarithm of the IC50, by convention in mol/L.

For one assay, the system named is Enterobacter cloacae. The experiment in a line: Antibacterial activity against Enterobacter cloacae ATCC 13047 after 24 hrs by browth microdilution assay. The assay is classed as functional. The settings on record: ATCC 13047, 24 h. The method in brief:
(§1)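 Broth microdilution per CLSI. Colonies suspended in 0.9% saline and adjusted to McFarland 0.5. Compounds dissolved in DMSO, diluted with distilled water to 100, 50, 25, 12.5, 6.25 and 3.125 µg/ml, with DMSO as negative control. Gentamycin (Gram-negative) and amikacin (Gram-positive) served as reference drugs. Incubation at 37 °C for 24 h. MIC taken as the lowest concentration preventing visible growth.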

The next assay has as its system Pseudomonas aeruginosa. Kind of assay: Antibacterial activity against Pseudomonas aeruginosa ATCC 27853 after 24 hrs by browth microdilution assay. The assay is classed as functional. The settings on record: ATCC 27853, 24 h. Put shortly:
as §1

The next assay has as its system Proteus vulgaris. The experiment in a line: Antibacterial activity against Proteus vulgaris ATCC 13315 after 24 hrs by browth microdilution assay. The assay is classed as functional. As to conditions: ATCC 13315, 24 h. Put shortly:
as §1
(Dilution methods test growth across graded concentrations, often in twofold steps.)

For assay [1], the system named is Staphylococcus epidermidis. The experiment in a line: Antibacterial activity against Staphylococcus epidermidis ATCC 12228 after 24 hrs by browth microdilution assay. The assay is classed as functional. As to conditions: ATCC 12228, 24 h. Put shortly:
as §1

The next assay relates to Staphylococcus aureus. The experiment in a line: Antibacterial activity against Staphylococcus aureus ATCC 29213 after 24 hrs by browth microdilution assay. The assay is classed as functional. As to conditions: ATCC 29213, 24 h. The method in brief: as §1
Another assay has as its system Enterococcus faecalis. The experiment in a line: Antibacterial activity against Enterococcus faecalis ATCC 29212 after 24 hrs by browth microdilution assay. The assay is classed as functional. As to conditions: ATCC 29212, 24 h. The method in brief:
as §1

For a further assay, the system named is Nakaseomyces glabratus. Kind of assay: Antifungal activity against Candida glabrata ATCC 32554 after 48 hrs by browth microdilution assay. The assay is classed as functional. The method in brief:
(§2)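 Yeast colonies suspended in 0.9% saline and adjusted to McFarland 0.5, then tested by CLSI broth microdilution. Compounds in DMSO, diluted with distilled water to 3.125–100 µg/ml, with DMSO as negative control and nystatin as reference. Incubation at 37 °C, read after 48 h. MIC is the lowest concentration with no visible growth.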

In another assay the test system is Candida albicans. The experiment in a line: Antifungal activity against Candida albicans ATCC 90028 after 48 hrs by browth microdilution assay. The assay is classed as functional. Put shortly:
as §2

The subject of the next assay is Candida tropicalis. The experiment in a line: Antifungal activity against Candida tropicalis ATCC 20336 after 48 hrs by browth microdilution assay. The assay is classed as functional. The method in brief: as §2
Another assay concerns Pichia kudriavzevii. The experiment in a line: Antifungal activity against Candida krusei ATCC 6268 after 48 hrs by browth microdilution assay. The assay is classed as functional. The method in brief: as §2
The next assay deals with MCF7. The experiment in a line: Cytotoxicity against human MCF7 after 24 hrs by MTT assay. The assay is classed as functional, cell-based. The settings on record: MCF7, 24 h. The method in brief:
(§3)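 Cells grown in MEM with 10% FBS and 1% glutamine at 5% CO2, seeded at 1.0×10^4 cells. Exposed to compounds at 1–100 µM in medium containing 0.1% DMSO for 24 h at 37 °C. MTT (1 mg/ml) added for 5 h at 37 °C, then DMSO added and absorbance read at 540 nm. Run in triplicate; IC50 determined.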
In general terms: Tetrazolium dyes change colour on reduction, which living cells bring about.

In a further assay the test system is HeLa. Kind of assay: Cytotoxicity against human HeLa after 24 hrs by MTT assay. The assay is classed as functional, cell-based. Put shortly:
as §3

In another assay the test system is Escherichia coli. The experiment in a line: microbe, parasite or virus in culture. As to conditions: ATCC 25922, 24 h.
Assay [2] relates to Staphylococcus aureus (ATCC 25923). Kind of assay: Antibacterial activity against Staphylococcus aureus ATCC 25923 after 24 hrs by browth microdilution assay. As to conditions: ATCC 25923, 24 h.

pIC50: −log10 of the molar value. ≈ marks a conversion by molar mass, not a printed value. Where only a bound is given, the exact number is not on record here.

As to `O=C(NC(=S)Nc1nc2ccccc2s1)N1CCOCC1`, the MIC came to 25 µg/mL (≈ 77.5 µM) against Enterobacter cloacae; 50 µg/mL (≈ 155 µM) in the assay on Pseudomonas aeruginosa; 25 µg/mL (≈ 77.5 µM) with Proteus vulgaris; 25 µg/mL (≈ 77.5 µM) in assay [1]; 50 µg/mL (≈ 155 µM) against Staphylococcus aureus; 50 µg/mL (≈ 155 µM) in the assay with Enterococcus faecalis. Further, the MIC in the assay on Nakaseomyces glabratus (ATCC 32554, 48 h) came to 25 µg/mL (≈ 77.5 µM); against Candida albicans (ATCC 90028, 48 h), 25 µg/mL (≈ 77.5 µM); against Candida tropicalis (ATCC 20336, 48 h) it was 25 µg/mL (≈ 77.5 µM); against Pichia kudriavzevii (ATCC 6268, 48 h), 25 µg/mL (≈ 77.5 µM); in the assay on Escherichia coli, 25 µg/mL (≈ 77.5 µM); in [2] it was 50 µg/mL (≈ 155 µM). For the same compound, the pIC50 is 4.53 in the assay with MCF7 and 4.29 with HeLa.

For `Nc1ccc2sc(NC(=S)NC(=O)c3ccccc3)nc2c1`, the MIC (with Enterobacter cloacae; against Pseudomonas aeruginosa; against Proteus vulgaris; in assay [1]; against Staphylococcus aureus; in the assay on Enterococcus faecalis) was 50 µg/mL (≈ 152 µM) each time. For the same compound, the MIC against Nakaseomyces glabratus (ATCC 32554, 48 h) worked out at 25 µg/mL (≈ 76.1 µM); in the assay with Candida albicans (ATCC 90028, 48 h) it was 25 µg/mL (≈ 76.1 µM); with Candida tropicalis (ATCC 20336, 48 h), 50 µg/mL (≈ 152 µM); with Pichia kudriavzevii (ATCC 6268, 48 h), 25 µg/mL (≈ 76.1 µM); in the assay on Escherichia coli it was 50 µg/mL (≈ 152 µM); in assay [2] it was 50 µg/mL (≈ 152 µM). Also, the results for the pIC50 with MCF7 and in the assay with HeLa were 4.41 and 4.15, respectively.

Consider `O=C(NC(=S)Nc1nc2ccccc2s1)c1ccccc1`, for which the MIC against Nakaseomyces glabratus (ATCC 32554, 48 h) was determined as 25 µg/mL (≈ 79.8 µM); in the assay with Candida albicans (ATCC 90028, 48 h), 50 µg/mL (≈ 160 µM); against Candida tropicalis (ATCC 20336, 48 h), 50 µg/mL (≈ 160 µM); against Pichia kudriavzevii (ATCC 6268, 48 h), 50 µg/mL (≈ 160 µM). The pIC50 is 4.43 in the assay on MCF7 and 4.24 with HeLa.

For `O=C(NC(=S)Nc1nc2cc(Br)ccc2s1)c1ccccc1`, the MIC in [1] amounted to 50 µg/mL (≈ 127 µM); against Staphylococcus aureus it was 50 µg/mL (≈ 127 µM); against Enterococcus faecalis, 50 µg/mL (≈ 127 µM); against Nakaseomyces glabratus (ATCC 32554, 48 h) it was 25 µg/mL (≈ 63.7 µM); against Candida albicans (ATCC 90028, 48 h) it was 25 µg/mL (≈ 63.7 µM); against Candida tropicalis (ATCC 20336, 48 h) it was 50 µg/mL (≈ 127 µM). Further, the MIC against Pichia kudriavzevii (ATCC 6268, 48 h) came to 50 µg/mL (≈ 127 µM); in [2], 50 µg/mL (≈ 127 µM). Moreover, the negative-log IC50 (pIC50) with MCF7 was 4.49; with HeLa, 4.19.

Regarding `O=C(NC(=S)Nc1nc2cc([N+](=O)[O-])ccc2s1)c1cccs1`, the MIC with Enterobacter cloacae turned out to be 15 µg/mL (≈ 41.2 µM); with Pseudomonas aeruginosa it was 20 µg/mL (≈ 54.9 µM); with Proteus vulgaris it was 20 µg/mL (≈ 54.9 µM); in assay [1] it was 10 µg/mL (≈ 27.4 µM); against Staphylococcus aureus, 25 µg/mL (≈ 68.6 µM); against Enterococcus faecalis it was 15 µg/mL (≈ 41.2 µM). Also, the MIC against Nakaseomyces glabratus (ATCC 32554, 48 h) is 10 µg/mL (≈ 27.4 µM); in the assay on Candida albicans (ATCC 90028, 48 h), 15 µg/mL (≈ 41.2 µM); in the assay with Candida tropicalis (ATCC 20336, 48 h), 15 µg/mL (≈ 41.2 µM); with Pichia kudriavzevii (ATCC 6268, 48 h) it was 20 µg/mL (≈ 54.9 µM); in the assay on Escherichia coli it was 15 µg/mL (≈ 41.2 µM); in assay [2], 25 µg/mL (≈ 68.6 µM). Also, the pIC50 was 4.45 in the assay on MCF7 and 4.14 in the assay with HeLa.

In the case of `CCCC(=O)NC(=S)Nc1nc2cc(Br)ccc2s1`, the MIC (with Enterobacter cloacae; in the assay on Pseudomonas aeruginosa; in the assay with Proteus vulgaris; in assay [1]; in the assay on Staphylococcus aureus; against Enterococcus faecalis) was 50 µg/mL (≈ 140 µM) in each case. In addition, the MIC in the assay on Nakaseomyces glabratus (ATCC 32554, 48 h) was 50 µg/mL (≈ 140 µM); against Candida albicans (ATCC 90028, 48 h), 25 µg/mL (≈ 69.8 µM); in the assay with Candida tropicalis (ATCC 20336, 48 h), 50 µg/mL (≈ 140 µM); against Pichia kudriavzevii (ATCC 6268, 48 h), 50 µg/mL (≈ 140 µM). The pIC50 in the assay with MCF7 was 4.34; with HeLa, 4.22.

Turning to `CCCC(=O)NC(=S)Nc1nc2cc([N+](=O)[O-])ccc2s1`, the MIC against Enterobacter cloacae amounted to 20 µg/mL (≈ 61.7 µM); in the assay with Pseudomonas aeruginosa, 20 µg/mL (≈ 61.7 µM); with Proteus vulgaris, 20 µg/mL (≈ 61.7 µM); in assay [1], 50 µg/mL (≈ 154 µM); with Staphylococcus aureus, 50 µg/mL (≈ 154 µM); in the assay on Enterococcus faecalis, 50 µg/mL (≈ 154 µM). Also, the MIC in the assay on Nakaseomyces glabratus (ATCC 32554, 48 h) is 25 µg/mL (≈ 77.1 µM); against Candida albicans (ATCC 90028, 48 h), 20 µg/mL (≈ 61.7 µM); in the assay with Candida tropicalis (ATCC 20336, 48 h), 50 µg/mL (≈ 154 µM); with Pichia kudriavzevii (ATCC 6268, 48 h), 25 µg/mL (≈ 77.1 µM). Moreover, the pIC50 with MCF7 is under 4.00.

For `O=C(NC(=S)Nc1nc2cc([N+](=O)[O-])ccc2s1)c1ccc([N+](=O)[O-])cc1`, the MIC against Enterobacter cloacae is 25 µg/mL (≈ 62 µM); against Pseudomonas aeruginosa, 50 µg/mL (≈ 124 µM); against Proteus vulgaris it was 25 µg/mL (≈ 62 µM); in assay [1] it was 25 µg/mL (≈ 62 µM); against Staphylococcus aureus it was 50 µg/mL (≈ 124 µM); against Enterococcus faecalis it was 50 µg/mL (≈ 124 µM). For the same compound, the MIC amounted to 25 µg/mL (≈ 62 µM) in the assay with Nakaseomyces glabratus (ATCC 32554, 48 h); 25 µg/mL (≈ 62 µM) in the assay with Candida albicans (ATCC 90028, 48 h); 25 µg/mL (≈ 62 µM) in the assay on Candida tropicalis (ATCC 20336, 48 h); 25 µg/mL (≈ 62 µM) in the assay on Pichia kudriavzevii (ATCC 6268, 48 h); 50 µg/mL (≈ 124 µM) against Escherichia coli; 50 µg/mL (≈ 124 µM) in [2]. Besides, the pIC50 with MCF7 is 4.45; in the assay with HeLa, 4.16.

`CCCC(=O)NC(=S)Nc1nc2ccccc2s1`: the MIC stood at 50 µg/mL (≈ 179 µM) in the assay with Nakaseomyces glabratus (ATCC 32554, 48 h); 20 µg/mL (≈ 71.6 µM) in the assay on Candida albicans (ATCC 90028, 48 h); 50 µg/mL (≈ 179 µM) against Candida tropicalis (ATCC 20336, 48 h); 25 µg/mL (≈ 89.5 µM) against Pichia kudriavzevii (ATCC 6268, 48 h). The results for the pIC50 with MCF7 and in the assay with HeLa were 4.44 and 4.25, respectively.

On to NYSTATIN, for which the MIC in the assay with Nakaseomyces glabratus stood at 2 µg/mL; in the assay with Candida albicans it was 1 µg/mL; against Candida tropicalis, 4 µg/mL; in the assay on Pichia kudriavzevii, 0.5 µg/mL.
